For 16 compounds, IC50 and inhibition results are on record in ChEMBL document CHEMBL4680339, “Synthesis and bioevaluation of N-(3,4,5-trimethoxyphenyl)-1H-pyrazolo[3,4-b]pyridin-3-amines as tubulin polymerization inhibitors with anti-angiogenic effects” (Bioorg Med Chem, 2021).

Broadly, the IC50 is the midpoint of a concentration-inhibition curve.

SMILES strings stand for the structures.

One assay deals with HCT-116. Put plainly: Antiproliferative activity against human HCT-116 cells assessed as reduction in cell growth incubated for 72 hrs by MTT assay. The class given is functional, cell-based. As to conditions: HCT-116, 72 h. The essentials:
(§1)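 Log-phase cells seeded at 5 × 10³/well and grown 24 h, then exposed to graded compound concentrations for 72 h. MTT (5 mg/mL) added for 4 h; formazan dissolved in DMSO and absorbance read at 490 nm. IC50 calculated from growth inhibition; means ± SD of triplicate experiments.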
For orientation: Tetrazolium assays rely on reduction of a dye to a coloured formazan, in cell work by metabolically active cells.

For another assay, the system named is MCF7. Put plainly: Antiproliferative activity against human MCF7 cells assessed as reduction in cell growth incubated for 72 hrs by MTT assay. Type of assay: functional, cell-based. The following applies: MCF7, 72 h. The essentials:
as §1

Another assay deals with A549. Put plainly: Antiproliferative activity against human A549 cells assessed as reduction in cell growth incubated for 72 hrs by MTT assay. The class given is functional, cell-based. The following applies: A549, 72 h. The essentials:
as §1

For a further assay, the system named is WI-38. Put plainly: Cytotoxicity against human WI-38 cells assessed as reduction in cell growth incubated for 72 hrs by MTT assay. The class given is cell-based. The following applies: WI-38, 72 h. The essentials: as §1
For the next assay, the system named is HeLa. Put plainly: Antiproliferative activity against human HeLa cells assessed as reduction in cell growth incubated for 72 hrs by MTT assay. Type of assay: functional, cell-based. The essentials:
as §1

The next assay has as its system HepG2. Put plainly: Antiproliferative activity against human HepG2 cells assessed as reduction in cell growth incubated for 72 hrs by MTT assay. Type of assay: functional, cell-based. The following applies: HepG2, 72 h. The essentials: as §1
The species named for a further assay is Sus scrofa. Put plainly: (§2) Inhibition of pig brain tubulin polymerization by spectrophotometric method. Type of assay: tissue-based. The essentials:
(§3)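 Pig brain tubulin, purified by three assembly/disassembly cycles and phosphocellulose chromatography, mixed with compound at various concentrations. Buffer: PEM (100 mM PIPES, 1 mM MgCl₂, 1 mM EGTA) with 1 mM GTP and 5% glycerol. Polymerization followed at 37 °C by light scattering at 340 nm; plateau absorbance used for calculation.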

Assay [1] can be described thus: as §2. The class given is tissue-based, Sus scrofa. The essentials:
as §3

Turning to `COc1ccc2c(Nc3cc(OC)c(OC)c(OC)c3)nn(C3CCCC3)c2n1`, the 50% inhibitory concentration (IC50) with HCT-116 is above 50 µM; in the assay with MCF7 it was 22.4 µM; in the assay on A549, above 50 µM; in the assay with WI-38, 73.8 µM; with HeLa, 6280 nM; in the assay with HepG2 it was above 50 µM.

In the case of `COc1ccc2c(N(CCF)c3cc(OC)c(OC)c(OC)c3)n[nH]c2n1`, the half-maximal inhibitory concentration (IC50) with HCT-116 amounted to 0.12 µM; in the assay with MCF7 it was 0.102 µM; in the assay with A549 it was 0.2 µM; in the assay on WI-38, 16.5 µM; in assay [1], 55.7 µM; with HeLa, 12 nM. For the same compound, in the assay on HepG2, the IC50 was determined as 5.79 µM. The inhibition entry in the assay filed under Sus scrofa is “Dose-dependent effect”.

`COc1ccc2c(N(C)c3cc(OC)c(OC)c(OC)c3)nn(C)c2n1`: the IC50 is above 50 µM with HCT-116; above 50 µM in the assay on MCF7; above 50 µM in the assay with A549; 22.8 µM in the assay with WI-38; 590 nM in the assay with HeLa; 2.52 µM in the assay on HepG2.

As for `COc1ccc2c(N(c3cc(OC)c(OC)c(OC)c3)C(C)C)n[nH]c2n1`, the 50% inhibitory concentration (IC50) in the assay on HCT-116 is above 50 µM; in the assay on MCF7, above 50 µM; in the assay with A549, above 50 µM; with WI-38, 6.04 µM; with HeLa, 21200 nM; in the assay with HepG2, 24.5 µM.

Turning to `CCCN(c1cc(OC)c(OC)c(OC)c1)c1n[nH]c2nc(OC)ccc12`, the half-maximal inhibitory concentration (IC50) in the assay with HCT-116 is 5.97 µM; in the assay with MCF7 it was 1.37 µM; with A549 it was above 50 µM; with WI-38 it was 2.99 µM; in the assay on HeLa, 730 nM; with HepG2, 6.26 µM.

On to `COc1ccc2c(Nc3cc(OC)c(OC)c(OC)c3)nn(C)c2n1`, for which the IC50 is above 50 µM in the assay on HCT-116; above 50 µM in the assay on MCF7; above 50 µM in the assay on A549; 2.43 µM with WI-38; 6070 nM in the assay with HeLa; 6.24 µM in the assay with HepG2.

Turning to `COc1ccc2c(N(c3cc(OC)c(OC)c(OC)c3)C3CCCC3)n[nH]c2n1`, the IC50 was 26.2 µM with HCT-116; above 50 µM with MCF7; 22.7 µM in the assay with A549; 10.4 µM with WI-38; 28400 nM in the assay on HeLa; above 50 µM with HepG2.

Turning to `COc1ccc2c(N(CC(F)F)c3cc(OC)c(OC)c(OC)c3)n[nH]c2n1`, the IC50 was 0.47 µM with HCT-116; 21.7 µM in the assay on MCF7; 2.42 µM with A549; 1.69 µM in the assay with WI-38; 170 nM with HeLa; 18.8 µM with HepG2.

Consider `COc1ccc2c(Nc3cc(OC)c(OC)c(OC)c3)nn(C(C)C)c2n1`, for which the IC50 is 12 µM in the assay on HCT-116; 13.2 µM in the assay with MCF7; 31.9 µM in the assay on A549; 4.32 µM in the assay on WI-38; 12800 nM in the assay with HeLa; 20 µM in the assay on HepG2.

With `COc1ccc2c(N(CC3CC3)c3cc(OC)c(OC)c(OC)c3)n[nH]c2n1`, the IC50 with HCT-116 came to 2.18 µM; in the assay with MCF7, 2.35 µM; with A549, 20.6 µM; in the assay on WI-38, 1.29 µM; in the assay with HeLa it was 180 nM; with HepG2 it was 5.46 µM.

Regarding `COc1ccc2c(Nc3cc(OC)c(OC)c(OC)c3)nn(-c3ccccc3)c2n1`, the concentration for half-maximal inhibition (IC50) in the assay on HCT-116 is above 50 µM; in the assay with MCF7, above 50 µM; in the assay with A549, above 50 µM; with WI-38, 12.6 µM; with HeLa it was 22500 nM; in the assay with HepG2, 38.8 µM.

Turning to `COc1ccc(/C=C\c2cc(OC)c(OC)c(OC)c2)cc1O` [COMBRETASTATIN A4], the IC50 with HCT-116 worked out at 0.029 µM; in the assay on MCF7 it was 0.034 µM; in the assay with A549, 0.058 µM; in the assay on WI-38 it was 31.6 µM; with HeLa it was 5 nM; in the assay with HepG2, 0.28 µM.

In the case of `COCCN(c1cc(OC)c(OC)c(OC)c1)c1n[nH]c2nc(OC)ccc12`, the IC50 in the assay on HCT-116 was 3.66 µM; with MCF7, 1.72 µM; with A549, 31.8 µM; in the assay on WI-38 it was 30.9 µM; in the assay on HeLa it was 1770 nM; with HepG2 it was above 50 µM.

Regarding `COc1ccc2c(N(Cc3ccccc3)c3cc(OC)c(OC)c(OC)c3)n[nH]c2n1`, the half-inhibitory concentration (IC50) in the assay with HCT-116 was 3.37 µM; with MCF7, 10.3 µM; in the assay with A549, above 50 µM; with WI-38, 1.67 µM; in the assay on HeLa, 3190 nM; in the assay on HepG2, 7.38 µM.

Take `COc1ccc2c(N(c3cc(OC)c(OC)c(OC)c3)C3CCCC3)nn(C3CCCC3)c2n1`: the IC50 is above 50 µM with HCT-116; above 50 µM with MCF7; above 50 µM in the assay on A549; 138 µM in the assay with WI-38; above 50000 nM with HeLa; above 50 µM in the assay on HepG2.

Take `CCN(c1cc(OC)c(OC)c(OC)c1)c1n[nH]c2nc(OC)ccc12`: the half-inhibitory concentration (IC50) in the assay with HCT-116 was 16.7 µM; with MCF7, 0.81 µM; with A549, 31.2 µM; in the assay with WI-38 it was 8.03 µM; with HeLa it was 700 nM; in the assay with HepG2 it was 9.64 µM.
